Shown are actives, neighbours in structure and some others; about 4.9% of the full set was active somewhere.
Lipid droplet: modulators of hepatic lipid droplet formation; AML12 mouse hepatocytes, oleate lipid droplets, BODIPY imaging; inhibition, % at 6.5 µM; 240,000 compounds, 0.4% hits;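 active = lipid droplet intensity inhibited by at least 50%, with more than 500 cells counted; inconclusive = wells with under 300 cells, treated as cytotoxic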
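Material – AML12 mouse liver cells · Also added – oleate loading, 100 µM · Compound dosing – 6.5 µM single-point dosing · Times – overnight treatment with compound plus oleate · Measured by – fluorescence imaging, 20x objective, two fields per well · Read-out – percent inhibition of filter-corrected integrated lipid droplet intensity per well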
CHT allo act: human CHT allosteric activation; Q9GZV3; CHT-expressing cells, membrane potential dye, choline EC20; hits give high values; LV-AA mutant CHT in HEK293 cells; 310,000 compounds, 0.49% hits; B-score at 10 µM;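 active = initial fluorescence not abnormally high and integrated response B-score, plate-corrected, over 3 SD above library mean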
CHT block: inhibits the human high affinity choline transporter | CHT-expressing cells, membrane potential dye, choline response; hits give low values | B-score at 10 µM | 310,000 compounds, 0.86% hits | Q9GZV3;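 active = B-score over 3 SD under the library average, and starting fluorescence ratio not unusually high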;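 note: choline stimulus applied at its EC90 after an EC20 pre-addition; B-score computed on integrated fluorescence ratio after choline addition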
HSF-1 act: increases HSF-1 driven luciferase reporter signal; NIH3T3-HGL HSF-1 luciferase reporter, MG132, 8 h; 100% = twice DMSO control signal; activation, % at 9 µM; 300,000 compounds, 1.7% hits;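 active = mean replicate activation of at least 50% with a set share of replicates each reaching 50%; inconclusive = only one of those two conditions met; inactive = mean below 50% and too few replicates reaching it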
PHOSPHO1 block: blocks human PHOSPHO1 phosphatase activity. Q8TCT1. recombinant PHOSPHO1, absorbance phosphatase assay. inhibition, % at 13.3 µM. 290,000 compounds, 1.1% hits; in the data active = inhibition above about 60%
Target sequence (Q8TCT1 whole entry, looked up): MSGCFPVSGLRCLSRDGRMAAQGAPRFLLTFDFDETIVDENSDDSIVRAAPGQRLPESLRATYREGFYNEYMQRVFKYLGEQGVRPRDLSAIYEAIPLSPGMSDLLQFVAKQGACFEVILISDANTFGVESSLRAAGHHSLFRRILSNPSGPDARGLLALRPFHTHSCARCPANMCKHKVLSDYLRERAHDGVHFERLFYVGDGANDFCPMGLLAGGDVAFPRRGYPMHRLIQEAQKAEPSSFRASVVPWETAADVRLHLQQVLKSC
HSF1 inhib: HSF1 inhibition. NIH3T3-HGL HSE-luciferase, MG132-induced, luminescence 8 h; hits give low values. activity change, negative = inhibition, % at 7.5 µM (by protocol). 300,000 compounds, 0.77% hits;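 active = more than half of replicate wells show activity change below -50%, luminescence cut by over half; inconclusive = some wells, but at most half, below -50%; inactive = no replicate well below -50%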;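 note: luciferase reports HSF-1 transcriptional activity via heat shock element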
Large screens that a line does not name were inactive.

Cc1ccccc1NC(=S)NNC(=O)c1csc2c1CCC(C)C2 (configuration not stated)	HSF1 inhib -69
COc1cccc(C(=O)Nc2ccc(C)cc2)c1	none
COc1c(N2CCN(C(=S)Nc3ccc(F)cc3)C(C)C2)c(F)cc2c(=O)c(C(=O)O)cn(C3CC3)c12 (configuration not stated)	none (no result: Lipid droplet)
Nc1nnc(CSCc2ccccc2Cl)s1	HSF-1 act 56
O=C1C=CC(=O)N1N(c1ccccc1)c1ccccc1	HSF-1 act 69.1
C/C(=N\OCC(=O)Nn1c(=O)[nH]c2ccccc2c1=O)c1cccs1	HSF1 inhib -58
CC1(C)S[C@@H]2[C@H](NC(=O)[C@H](N)c3ccccc3)C(=O)N2[C@H]1C(=O)OC1OC(=O)c2ccccc21 (some centres not stated)	none (no result: Lipid droplet, HSF-1 act, PHOSPHO1 block, HSF1 inhib)
Cc1ccc(OCC(=O)Nc2ccc(N(C)C)cc2)cc1	PHOSPHO1 block 80.8 (no result: Lipid droplet)
O=C(Nc1cc(C(F)(F)F)ccc1-n1cncn1)c1ccc(Br)cc1	none (no result: Lipid droplet)
O=C(c1ccc(CNc2c(N3CCOCC3)c(=O)c2=O)cc1)N1CC=C(c2ccccc2)CC1	none (no result: HSF-1 act, HSF1 inhib)
Nc1nc2ccccc2n1/N=C/c1ccc([N+](=O)[O-])s1	HSF-1 act 99
CN(C)S(=O)(=O)n1cc(/C=C(\NC(=O)c2ccccc2Cl)C(=O)NCCN2CCOCC2)c2ccccc21	PHOSPHO1 block 65
O=C(NCCOc1ccccc1)c1cncc(Br)c1	none (no result: Lipid droplet)
CCOc1c2ccc(C(=O)NCc3ccc(C)cc3)cc2nn1CC	none (no result: Lipid droplet)
Cc1nccn1Cc1cccc2ccccc12	HSF1 inhib -53
C=CCn1c(=O)c2c3c(sc2n2c(Nc4ccc(OC)cc4)nnc12)CCCC3	none (no result: HSF-1 act, HSF1 inhib)
COc1ccc(NC(=S)NC(=O)/C=C/c2ccc(F)cc2)cc1	none
Cc1ccccc1NC(=O)c1ccc(CN2CCc3ccccc3C2)cc1	none
C/C(=N\NC(=O)c1cccs1)c1ccc(C(=O)O)s1	none
COc1cc([N+](=O)[O-])cc(/C=N/NC(=O)c2ccc(C)nc2)c1O	none
COc1ccccc1-c1nc(S(=O)(=O)c2ccccc2)c(N2CCOCC2)o1	none
O=C(CSc1nc2ccccc2[nH]1)NCCN1CCCCC1	PHOSPHO1 block 65 (no result: Lipid droplet)
Cc1[nH]n(-c2ccccc2)c(=O)c1C=NCCc1ccccc1	HSF-1 act 89.8
O=C1NC(=S)N/C1=C/c1cc([N+](=O)[O-])ccc1O	PHOSPHO1 block 82
Cc1ccc2nc(-c3ccc(NC(=O)Cc4cccs4)cc3)[nH]c2c1	HSF-1 act 76 (no result: Lipid droplet)
O=C(NCc1ccccc1Cl)c1ccc(Cn2cc(C(F)(F)F)ccc2=O)cc1	PHOSPHO1 block 65 (no result: Lipid droplet)
CN(C)CCNC(=O)COc1ccc(C23CC4CC(CC(C4)C2)C3)cc1	PHOSPHO1 block 66
O=C(N/N=C/C(Cl)=C/c1ccccc1)c1ccccc1F	HSF-1 act 76
CC(C)(C)c1ccc(C(=O)NCCOc2ccccc2)cc1	HSF1 inhib -68
CCOc1cccc(-c2c(C(=O)N/N=C/c3ccc(C)o3)nnn2-c2nonc2N)c1	HSF1 inhib -68
CCn1c(C)[n+](CC(O)COCC2CC=CCC2)c2ccccc21 (configuration not stated)	PHOSPHO1 block 104
COc1ccc2nc(NC(=O)Cc3cccs3)sc2c1	HSF-1 act 65
CC(=O)C(Cc1ccccc1)NC(=O)CCl (configuration not stated)	none
COc1ccccc1NC(=O)CSC1CC(=O)N(c2ccc3c(c2)OCO3)C1=O (configuration not stated)	none
C=CCNc1nc(C)c(C(C)=O)cc1C#N	none
N#C/C(=C\c1cc(O)c(O)c(O)c1)C(N)=O	none
C=CCN1C(=O)C(Cc2ccccc2)S/C1=N/N=C/c1cccs1 (configuration not stated)	none
COc1ccc2c(CC(=O)N3CCc4ccccc43)coc2c1	HSF-1 act 104
COc1ccc2cc(/C=C/C(=O)N3CCN(CC(=O)N4CCCCCC4)CC3)ccc2c1	HSF-1 act 61
O=C(NNC(=S)NC(=O)c1cccs1)c1ccc(NC(=O)c2ccccc2)cc1	none
Oc1ccc(N2CCN(c3ncnc4sc5c(c34)CCC5)CC2)cc1	PHOSPHO1 block 75 (no result: Lipid droplet)
COc1ccc(CCNC(=O)CSCc2n[nH]c(=O)[nH]2)cc1OC	none (no result: HSF-1 act, HSF1 inhib)
O=C(CCN1CCc2ccccc2C(c2ccccc2)C1)c1ccc2c(c1)OCCO2 (configuration not stated)	CHT block -8.91, HSF-1 act 87.5
COC(=O)N(C)c1ccccc1C(=O)N1CCOCC1	none (no result: Lipid droplet)
CNC(=O)C(=O)NCC1OCCN1S(=O)(=O)c1ccc2c(c1)OCCO2 (configuration not stated)	none
COc1ccc(C(=O)N/C(=C/c2cccs2)c2nc3ccccc3[nH]2)cc1OC	none
COCCCNC(=O)c1ccc(N2CCCC2)c(NS(=O)(=O)c2ccc(C)cc2)c1	PHOSPHO1 block 64 (no result: Lipid droplet)
COc1ccc(CNc2nc3ccccc3n2CCN2CCOCC2)cc1	none
Cc1nn(CCc2n[nH]c(=S)n2-c2ccc(F)cc2)c(C)c1[N+](=O)[O-]	PHOSPHO1 block 94
CCOC(=O)C1=C(C)N(C)C(=O)NC1c1c(O)ccc2ccccc12 (configuration not stated)	none (no result: Lipid droplet)
Nc1ncc(CCN2CCOCC2)c(-c2ccc(F)cc2)n1	none
CCOC(=O)C1CCN(C(=O)CCCn2nc(CC)n3c(cc4occc43)c2=O)CC1	none
Cc1ccccc1NC(=O)c1ccc(OCC(=O)Nc2ccccc2F)cc1	none
COc1ccc(NC(=O)C(NC(=O)c2ccc(=O)[nH]c2)c2ccc(C)cc2)cc1 (configuration not stated)	none
COc1cc(/C=N/Nc2nc3ccccc3[nH]2)ccc1O	HSF-1 act 344.4
O=C(CN1C(=O)C2CCCCC2C1=O)N1CCN(c2ccccc2)CC1 (configuration not stated)	none
COc1ccccc1N(CC(=O)NCc1ccc(F)cc1)C(=O)CCC(=O)Nc1ccccn1	none
CCC(Sc1ncnc2c1nnn2-c1ccc(F)cc1)C(=O)OC (configuration not stated)	HSF-1 act 103 (no result: Lipid droplet)
c1coc(CSc2ncnc3c2oc2ccccc23)c1	HSF-1 act 66
COc1cccc(N2CCN(C(=S)Nc3cc(C)cc(C)c3)CC2)c1	HSF1 inhib -52.3
Cc1cnc(C(=O)OCC(=O)Nc2ccc(C)c(S(=O)(=O)N3CCCCCC3)c2)cn1	none
CCOC(=O)CSc1nc2ccc(C)cc2cc1C#N	HSF-1 act 68
S=P(c1ccc(N2CCOCC2)cc1N1CCOCC1)(N1CCOCC1)N1CCOCC1	PHOSPHO1 block 85.4 (no result: Lipid droplet, CHT allo act, CHT block, HSF-1 act, HSF1 inhib)
CCOC(=O)COc1ccc2c(c1)C(=O)CC1(CCN(C(C)=O)CC1)O2	none (no result: Lipid droplet)
CCCn1c(=O)c2sccc2n2c(CCCC(=O)NCC3CCCO3)nnc12 (configuration not stated)	none
C=CCn1c(SCC(=O)NCCc2ccccc2)nc2c([nH]c3ccccc32)c1=O	none
COc1ccc(-c2nc(C#N)c(NCCc3ccccc3)o2)cc1OC	HSF-1 act 80
COc1ccc(C(CC(=O)O)N2Cc3ccccc3C2=O)cc1 (configuration not stated)	none
COc1ccc(-n2c(C)cc(C(=O)CSc3ccc(NC(C)=O)cc3)c2C)cc1	none

Source: PubChem BioAssay (several laboratories)
